Assay results published in ChEMBL document CHEMBL1145409, “New sst4/5-selective somatostatin peptidomimetics based on a constrained tryptophan scaffold” (J Med Chem, 2007).

What was measured:
[1] = target: Somatostatin receptor type 3 (Homo sapiens, UniProt P32745); assay: Displacement of [125I][Leu8-D-Trp22, Tyr25]-SRIF28 from human SST3 receptor
How it was run: (§1)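 Membrane pellets from CHO-K1 or CCL39 cells stably expressing the human receptor subtype, cut as 20 µm sections on slides for receptor autoradiography. Full displacement of [125I]-[Leu8,D-Trp22,Tyr25]-SRIF-28 by unlabeled compound at 0.1–1000 nmol/L, SRIF-28 run in parallel. Quantified by image analysis against calibrated isotope tissue standards to give IC50; mean ± SEM of 2–4 independent repetitions.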

[2] = target: Somatostatin receptor type 4 (Homo sapiens, UniProt P31391); assay: Displacement of [125I][Leu8-D-Trp22, Tyr25]-SRIF28 from human SST4 receptor; how it was run: as §1
Chain of Somatostatin receptor type 4 (P31391 whole entry): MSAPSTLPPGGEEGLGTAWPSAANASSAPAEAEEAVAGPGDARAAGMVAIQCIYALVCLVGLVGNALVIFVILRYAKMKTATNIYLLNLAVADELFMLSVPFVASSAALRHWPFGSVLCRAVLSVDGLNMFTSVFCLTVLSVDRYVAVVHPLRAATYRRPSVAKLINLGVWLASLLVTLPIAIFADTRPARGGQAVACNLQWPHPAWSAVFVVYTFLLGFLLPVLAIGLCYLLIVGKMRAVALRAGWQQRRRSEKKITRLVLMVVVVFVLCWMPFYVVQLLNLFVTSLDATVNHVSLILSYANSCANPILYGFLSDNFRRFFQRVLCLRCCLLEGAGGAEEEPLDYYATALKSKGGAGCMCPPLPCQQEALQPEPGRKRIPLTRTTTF

[3] = target: Somatostatin receptor type 1 (Homo sapiens, UniProt P30872); assay: Displacement of [125I][Leu8-D-Trp22, Tyr25]-SRIF28 from human SST1 receptor; how it was run: as §1
Chain of Somatostatin receptor type 1 (P30872 whole entry): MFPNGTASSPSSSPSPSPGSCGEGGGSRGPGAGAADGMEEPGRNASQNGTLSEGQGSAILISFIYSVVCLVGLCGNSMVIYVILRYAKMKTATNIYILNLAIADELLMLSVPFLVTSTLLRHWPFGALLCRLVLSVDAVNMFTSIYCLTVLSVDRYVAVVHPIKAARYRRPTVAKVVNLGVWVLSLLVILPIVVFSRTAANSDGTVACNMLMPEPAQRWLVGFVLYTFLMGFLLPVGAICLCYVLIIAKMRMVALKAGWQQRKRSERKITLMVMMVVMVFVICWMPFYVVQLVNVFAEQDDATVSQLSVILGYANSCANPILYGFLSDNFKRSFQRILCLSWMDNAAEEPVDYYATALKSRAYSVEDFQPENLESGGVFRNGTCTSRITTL

[4] = target: T1, Somatostatin receptor type 5 (Homo sapiens, UniProt P35346); assay: Displacement of [125I][Leu8-D-Trp22, Tyr25]-SRIF28 from human SST5 receptor; how it was run: as §1
T1 sequence (P35346 whole entry): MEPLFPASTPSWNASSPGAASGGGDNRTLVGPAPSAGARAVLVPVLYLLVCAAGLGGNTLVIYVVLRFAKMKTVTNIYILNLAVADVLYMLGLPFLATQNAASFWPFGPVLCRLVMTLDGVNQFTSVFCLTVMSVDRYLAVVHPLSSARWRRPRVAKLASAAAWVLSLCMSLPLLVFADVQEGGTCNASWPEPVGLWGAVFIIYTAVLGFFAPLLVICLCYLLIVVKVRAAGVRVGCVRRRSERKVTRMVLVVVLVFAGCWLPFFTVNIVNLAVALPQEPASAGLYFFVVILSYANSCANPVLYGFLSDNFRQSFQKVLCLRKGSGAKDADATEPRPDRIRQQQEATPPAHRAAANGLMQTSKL

[5] = target: Somatostatin receptor type 2 (Homo sapiens, UniProt P30874); assay: Displacement of [125I][Leu8-D-Trp22, Tyr25]-SRIF28 from human SST2 receptor; how it was run: as §1
Chain of Somatostatin receptor type 2 (P30874 whole entry): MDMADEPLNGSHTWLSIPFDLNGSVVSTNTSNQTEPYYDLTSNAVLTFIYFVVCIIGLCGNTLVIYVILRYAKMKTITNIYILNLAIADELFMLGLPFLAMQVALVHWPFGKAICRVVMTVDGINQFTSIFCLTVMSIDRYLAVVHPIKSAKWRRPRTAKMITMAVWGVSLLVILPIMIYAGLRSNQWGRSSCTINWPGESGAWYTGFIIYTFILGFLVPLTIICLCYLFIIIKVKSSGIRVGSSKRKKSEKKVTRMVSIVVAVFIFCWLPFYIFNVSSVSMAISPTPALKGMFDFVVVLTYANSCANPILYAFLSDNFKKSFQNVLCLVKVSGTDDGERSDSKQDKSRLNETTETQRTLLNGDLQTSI

[6] = target: T1, Somatostatin receptor type 5; assay: Agonist activity at human SST5 receptor expressed in CHOK1 cells assessed as effect on forskolin-induced cAMP production; format: functional, cell-based, CHO-K1
How it was run: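 Stably transfected sst5 CHO-K1 cells preincubated 30 min at 37 °C in medium with 0.5 mM IBMX, then 30 min at 37 °C with 0.5 mM IBMX, with or without 10 µM forskolin and graded compound concentrations. Cells lysed; cAMP measured by scintillation proximity assay, expressed as % stimulation over nonstimulated level. EC50 from nonlinear regression of dose-response curves; three experiments, triplicate wells.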

Chain of Somatostatin receptor type 3 (P32745 whole entry): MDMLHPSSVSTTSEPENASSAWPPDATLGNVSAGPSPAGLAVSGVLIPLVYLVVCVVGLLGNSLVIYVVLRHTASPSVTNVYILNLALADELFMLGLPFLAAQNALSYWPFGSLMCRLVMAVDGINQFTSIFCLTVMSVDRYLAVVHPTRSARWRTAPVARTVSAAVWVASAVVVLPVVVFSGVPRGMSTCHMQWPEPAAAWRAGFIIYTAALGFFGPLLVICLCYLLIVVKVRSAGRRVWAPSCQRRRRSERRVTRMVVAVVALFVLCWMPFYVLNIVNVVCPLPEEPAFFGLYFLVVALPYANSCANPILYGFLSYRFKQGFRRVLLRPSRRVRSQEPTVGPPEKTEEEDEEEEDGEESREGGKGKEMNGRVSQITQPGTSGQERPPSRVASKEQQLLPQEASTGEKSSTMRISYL

Row | SMILES | IC50 [1] | IC50 [2] | IC50 [3] | IC50 [4] | IC50 [5] | EC50 [6]
1 | NCCCCCN1Cc2[nH]c3ccccc3c2C[C@@H](NC(=O)Cc2ccccc2)C1=O | > 1000 nM | 75 nM | > 1000 nM | 245 nM | > 1000 nM | 
2 | NCCCC[C@@H](C(=O)NCc1ccccc1)N1Cc2[nH]c3ccccc3c2C[C@@H](NC(=O)Cc2ccccc2)C1=O | 251 nM | 3.3 nM | 233 nM | 1.2 nM | 83 nM | 13 nM
3 | NCCCCCN1Cc2[nH]c3ccccc3c2C[C@@H](NC(=O)CC(c2ccccc2)c2ccccc2)C1=O | > 1000 nM | 129 nM | > 1000 nM | 318 nM | 357 nM | 
4 | NCCCC[C@@H](C(=O)NCc1ccccc1)N1Cc2[nH]c3ccccc3c2C[C@@H](NC(=O)CC(c2ccccc2)c2ccccc2)C1=O | 694 nM | 73 nM | 89 nM | 8 nM | 103 nM | 
